Measured values from ChEMBL document CHEMBL1138404, “Bisindole alkaloids of the topsentin and hamacanthin classes from a marine sponge Spongosorites sp” (J Nat Prod, 2007).
≈ marks a conversion by molar mass, not a printed value.

Key:
Staphylococcus aureus [1] = assay: Antibacterial activity against methicillin-resistant Staphylococcus aureus 285; format: functional
Method in brief: (§1)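 Agar dilution MIC: Mueller Hinton agar plates containing 17 serial dilutions of sample (final 25 to 0.002 μg/mL), meropenem and imipenem as standards. Strains grown 18 h at 37 °C in Fleisch extract broth (10% horse serum for some strains), spotted onto plates by automatic inoculator; MIC read after 18 h incubation.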

Staphylococcus aureus [2] = assay: Antibacterial activity against methicillin-resistant Staphylococcus aureus 503; format: functional; method in brief: as §1
[3] = Cytotoxicity against human A549 cell line; format: cell-based; settings: A549 cells, read-out: ED50 (the source's name)
[4] = Cytotoxicity against human SK-OV-3 cell line; format: cell-based; settings: SK-OV-3 cells, read-out: ED50 (the source's name)
[5] = Cytotoxicity against human SK-MEL-2 cell line; format: cell-based; settings: SK-MEL-2 cells, read-out: ED50 (the source's name)
[6] = Cytotoxicity against human XF498 cell line; format: cell-based; settings: XF498 cells, read-out: ED50 (the source's name)
[7] = Cytotoxicity against human HCT15 cell line; format: cell-based; settings: HCT-15 cells, read-out: ED50 (the source's name)
Streptococcus pyogenes [8] = assay: Antibacterial activity against methicillin-resistant Streptococcus pyogenes 308A; format: functional; method in brief: as §1
Streptococcus pyogenes [9] = assay: Antibacterial activity against methicillin-resistant Streptococcus pyogenes 77A; format: functional; method in brief: as §1
Staphylococcus aureus [10] = assay: Antibacterial activity against methicillin-resistant Staphylococcus aureus SG511; format: functional; method in brief: as §1
Escherichia coli [11] = assay: Antibacterial activity against […] Escherichia coli DC2; format: functional; method in brief: as §1
Pseudomonas aeruginosa [12] = assay: Antibacterial activity against […] Pseudomonas aeruginosa 1592E; format: functional; method in brief: as §1
Pseudomonas aeruginosa [13] = assay: Antibacterial activity against […] Pseudomonas aeruginosa 1771; format: functional; method in brief: as §1
Pseudomonas aeruginosa [14] = assay: Antibacterial activity against […] Pseudomonas aeruginosa 1771M; format: functional; method in brief: as §1
Klebsiella oxytoca = assay: Antibacterial activity against […] Klebsiella oxytoca 1082E; format: functional; method in brief: as §1
Enterobacter cloacae [15] = assay: Antibacterial activity against […] Enterobacter cloacae 1321E; format: functional; method in brief: as §1
Escherichia coli [16] = assay: Antibacterial activity against […] Escherichia coli 078; format: functional; method in brief: as §1
Escherichia coli [17] = assay: Antibacterial activity against […] Escherichia coli DC0; format: functional; method in brief: as §1
Escherichia coli [18] = assay: Antibacterial activity against […] Escherichia coli TEM; format: functional; method in brief: as §1
Escherichia coli [19] = assay: Antibacterial activity against […] Escherichia coli 1507E; format: functional; method in brief: as §1
Pseudomonas aeruginosa [20] = assay: Antibacterial activity against […] Pseudomonas aeruginosa 9027; format: functional; method in brief: as §1
Salmonella typhimurium = assay: Antibacterial activity against […] Salmonella Typhimurium; format: functional, Salmonella enterica subsp. enterica serovar Typhimurium; settings: Salmonella enterica; method in brief: as §1
Enterococcus faecium = assay: Antibacterial activity against […] Streptococcus faecium MD8b; format: functional; method in brief: as §1
Enterobacter cloacae [21] = assay: Antibacterial activity against […] Enterobacter cloacae P99; format: functional; method in brief: as §1
Klebsiella aerogenes = assay: Antibacterial activity against […] Klebsiella aerogenes 1522E; format: functional; method in brief: as §1

Row | SMILES | MIC (Staphylococcus aureus [1]) | MIC (Staphylococcus aureus [2]) | CC50 [3] | CC50 [4] | CC50 [5] | CC50 [6] | CC50 [7] | MIC (Streptococcus pyogenes [8]) | MIC (Streptococcus pyogenes [9]) | MIC (Staphylococcus aureus [10]) | MIC (Escherichia coli [11]) | MIC (Pseudomonas aeruginosa [12]) | MIC (Pseudomonas aeruginosa [13]) | MIC (Pseudomonas aeruginosa [14]) | MIC (Klebsiella oxytoca) | MIC (Enterobacter cloacae [15]) | MIC (Escherichia coli [16]) | MIC (Escherichia coli [17]) | MIC (Escherichia coli [18]) | MIC (Escherichia coli [19]) | other results
1 | O=C(C1=NC(c2c[nH]c3ccccc23)CN1)c1c[nH]c2cc(Br)ccc12 (stereo not given) [SPONGOTINE B] | 25 µg/mL (≈ 61.4 µM) | 25 µg/mL (≈ 61.4 µM) | > 30 µg/mL | > 30 µg/mL | > 30 µg/mL | > 30 µg/mL | > 30 µg/mL | 25 µg/mL (≈ 61.4 µM) | 25 µg/mL (≈ 61.4 µM) | 25 µg/mL (≈ 61.4 µM) | 25 µg/mL (≈ 61.4 µM) | > 25 µg/mL | > 25 µg/mL | 25 µg/mL (≈ 61.4 µM) | 25 µg/mL (≈ 61.4 µM) | > 25 µg/mL | > 25 µg/mL | > 25 µg/mL | > 25 µg/mL | > 25 µg/mL | MIC (Pseudomonas aeruginosa [20]): > 25 µg/mL; MIC (Salmonella typhimurium): > 25 µg/mL; MIC (Enterococcus faecium): > 25 µg/mL; MIC (Enterobacter cloacae [21]): > 25 µg/mL; MIC (Klebsiella aerogenes): > 25 µg/mL
2 | O=C1N[C@H](c2c[nH]c3ccccc23)CN[C@H]1c1c[nH]c2cc(Br)ccc12 | – | – | > 10 µg/mL | 4.92 µg/mL (≈ 12 µM) | > 10 µg/mL | > 10 µg/mL | > 10 µg/mL | – | – | – | – | – | – | – | – | – | – | – | – | – | –
3 | O=C1N[C@@H](c2c[nH]c3ccccc23)CN=C1c1c[nH]c2ccccc12 | > 25 µg/mL | > 25 µg/mL | 8.3 µg/mL (≈ 25.3 µM) | 11.5 µg/mL (≈ 35 µM) | 5 µg/mL (≈ 15.2 µM) | 17.1 µg/mL (≈ 52.1 µM) | 4.1 µg/mL (≈ 12.5 µM) | 25 µg/mL (≈ 76.1 µM) | 25 µg/mL (≈ 76.1 µM) | > 25 µg/mL | > 25 µg/mL | 25 µg/mL (≈ 76.1 µM) | 25 µg/mL (≈ 76.1 µM) | > 25 µg/mL | > 25 µg/mL | > 25 µg/mL | > 25 µg/mL | > 25 µg/mL | > 25 µg/mL | > 25 µg/mL | MIC (Pseudomonas aeruginosa [20]): > 25 µg/mL; MIC (Salmonella typhimurium): > 25 µg/mL; MIC (Enterococcus faecium): > 25 µg/mL; MIC (Enterobacter cloacae [21]): > 25 µg/mL; MIC (Klebsiella aerogenes): > 25 µg/mL
4 | O=C(C1=NC(c2c[nH]c3cc(Br)ccc23)CN1)c1c[nH]c2cc(Br)ccc12 (stereo not given) [SPONGOTINE C] | – | – | 5.22 µg/mL (≈ 10.7 µM) | 4.81 µg/mL (≈ 9.89 µM) | 4.82 µg/mL (≈ 9.91 µM) | 5.16 µg/mL (≈ 10.6 µM) | 4.88 µg/mL (≈ 10 µM) | – | – | – | – | – | – | – | – | – | – | – | – | – | –
5 | C[C@@H](O)[C@H]1C(=O)N2C(C(=O)O)=C(S[C@@H]3CN[C@H](C(=O)N(C)C)C3)[C@H](C)[C@H]12 [MEROPENEM] | 0.098 µg/mL (≈ 0.256 µM) | 0.049 µg/mL (≈ 0.128 µM) | – | – | – | – | – | 0.004 µg/mL (≈ 0.0104 µM) | 0.004 µg/mL (≈ 0.0104 µM) | 0.049 µg/mL (≈ 0.128 µM) | 0.013 µg/mL (≈ 0.0339 µM) | 0.098 µg/mL (≈ 0.256 µM) | 0.391 µg/mL (≈ 1.02 µM) | 0.049 µg/mL (≈ 0.128 µM) | 0.049 µg/mL (≈ 0.128 µM) | – | – | – | – | – | –
6 | O=C1N[C@H](c2c[nH]c3cc(Br)ccc23)CN[C@H]1c1c[nH]c2ccccc12 | > 25 µg/mL | > 25 µg/mL | 7.5 µg/mL (≈ 18.3 µM) | 12.1 µg/mL (≈ 29.6 µM) | 13.1 µg/mL (≈ 32 µM) | 19.1 µg/mL (≈ 46.7 µM) | 6.3 µg/mL (≈ 15.4 µM) | > 25 µg/mL | > 25 µg/mL | > 25 µg/mL | > 25 µg/mL | 25 µg/mL (≈ 61.1 µM) | 25 µg/mL (≈ 61.1 µM) | > 25 µg/mL | > 25 µg/mL | > 25 µg/mL | > 25 µg/mL | > 25 µg/mL | > 25 µg/mL | > 25 µg/mL | MIC (Pseudomonas aeruginosa [20]): > 25 µg/mL; MIC (Salmonella typhimurium): > 25 µg/mL; MIC (Enterococcus faecium): > 25 µg/mL; MIC (Enterobacter cloacae [21]): > 25 µg/mL; MIC (Klebsiella aerogenes): > 25 µg/mL
7 | O=C1NC[C@@H](c2c[nH]c3cc(Br)ccc23)N[C@H]1c1c[nH]c2ccccc12 | > 25 µg/mL | > 25 µg/mL | 4.2 µg/mL (≈ 10.3 µM) | 6 µg/mL (≈ 14.7 µM) | 7.1 µg/mL (≈ 17.3 µM) | 6.8 µg/mL (≈ 16.6 µM) | 6.3 µg/mL (≈ 15.4 µM) | 25 µg/mL (≈ 61.1 µM) | > 25 µg/mL | > 25 µg/mL | > 25 µg/mL | 25 µg/mL (≈ 61.1 µM) | 25 µg/mL (≈ 61.1 µM) | > 25 µg/mL | > 25 µg/mL | > 25 µg/mL | > 25 µg/mL | > 25 µg/mL | > 25 µg/mL | > 25 µg/mL | MIC (Pseudomonas aeruginosa [20]): > 25 µg/mL; MIC (Salmonella typhimurium): > 25 µg/mL; MIC (Enterococcus faecium): > 25 µg/mL; MIC (Enterobacter cloacae [21]): > 25 µg/mL; MIC (Klebsiella aerogenes): > 25 µg/mL
8 | O=C1N[C@@H](c2c[nH]c3cc(Br)ccc23)CN=C1c1c[nH]c2cc(Br)ccc12 [HAMACANTHIN A] | – | – | 4.49 µg/mL (≈ 9.24 µM) | 5.24 µg/mL (≈ 10.8 µM) | 5.44 µg/mL (≈ 11.2 µM) | 5.6 µg/mL (≈ 11.5 µM) | 4.66 µg/mL (≈ 9.59 µM) | – | – | – | – | – | – | – | – | – | – | – | – | – | –
9 | COc1cccc2c1C(=O)c1c(O)c3c(c(O)c1C2=O)C[C@@](O)(C(=O)CO)C[C@@H]3O[C@H]1C[C@H](N)[C@H](O)[C@H](C)O1 [DOXORUBICIN] | – | – | 0.01 µg/mL (≈ 0.0184 µM) | 0.03 µg/mL (≈ 0.0552 µM) | 0.01 µg/mL (≈ 0.0184 µM) | 0.01 µg/mL (≈ 0.0184 µM) | 0.02 µg/mL (≈ 0.0368 µM) | – | – | – | – | – | – | – | – | – | – | – | – | – | –
10 | O=C1NC[C@@H](c2c[nH]c3ccccc23)N[C@H]1c1c[nH]c2ccccc12 | – | – | > 10 µg/mL | 9.64 µg/mL (≈ 29.2 µM) | > 10 µg/mL | > 10 µg/mL | > 10 µg/mL | – | – | – | – | – | – | – | – | – | – | – | – | – | –
11 | O=C1NC[C@H](c2c[nH]c3cc(Br)ccc23)N=C1c1c[nH]c2cc(Br)ccc12 [HAMACANTHIN B] | – | – | 2.14 µg/mL (≈ 4.4 µM) | 2.61 µg/mL (≈ 5.37 µM) | 1.59 µg/mL (≈ 3.27 µM) | 2.93 µg/mL (≈ 6.03 µM) | 1.52 µg/mL (≈ 3.13 µM) | – | – | – | – | – | – | – | – | – | – | – | – | – | –
12 | O=C(C1=NC(c2c[nH]c3cc(Br)ccc23)CN1)c1c[nH]c2ccccc12 (stereo not given) [SPONGOTINE A] | – | – | 6.82 µg/mL (≈ 16.7 µM) | 3.71 µg/mL (≈ 9.11 µM) | 5.04 µg/mL (≈ 12.4 µM) | 7.22 µg/mL (≈ 17.7 µM) | 9.8 µg/mL (≈ 24.1 µM) | – | – | – | – | – | – | – | – | – | – | – | – | – | –
